Assay outcomes as filed in PubChem BioAssay.
Tb MetRS inh = Trypanosoma brucei MetRS inhibition | purified T. brucei MetRS, ATP depletion, Kinase-Glo luminescence | inhibition, % at 11.9 µM | 0.4% of 360,000 active;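 active = inhibition above a per-plate cutoff of the control wells' mean inhibition plus 3 SD, cut at about 5.5% in these data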;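 note: 0% = DMSO wells median and 100% = median of wells with control inhibitor compound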
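Test system – parasite MetRS enzyme · Reagent – substrates ATP, L-methionine and bulk Escherichia coli tRNA · Doses – 11.9 µM compound single dose, 0.9% DMSO · Times – 15 min enzyme-compound preincubation, 2 h reaction, 10 min detection, 25 °C · Signal – Kinase-Glo luminescence, ATP depletion format · Controls – DMSO-only wells as low control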
ADAM17 inh = inhibitors of human ADAM17 | P78536 | recombinant ADAM17, EDANS/DABCYL FRET peptide cleavage | inhibition, % at 6.95 µM | 0.83% of 370,000 active | AID 720648;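 active = inhibition above the mean of compounds lying between control limits plus 3 SD, set per campaign, cut at about 8.5% in these data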;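 note: 0% = DMSO-only wells as the low control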
PLCg1 inh = blocks human PLC-gamma1 enzyme activity; purified PLC-gamma1, fluorogenic substrate, fluorescence; AID 720700; 0.84% of 370,000 active; P19174; inhibition, % at 12.2 µM
Target sequence (P19174 whole entry, looked up): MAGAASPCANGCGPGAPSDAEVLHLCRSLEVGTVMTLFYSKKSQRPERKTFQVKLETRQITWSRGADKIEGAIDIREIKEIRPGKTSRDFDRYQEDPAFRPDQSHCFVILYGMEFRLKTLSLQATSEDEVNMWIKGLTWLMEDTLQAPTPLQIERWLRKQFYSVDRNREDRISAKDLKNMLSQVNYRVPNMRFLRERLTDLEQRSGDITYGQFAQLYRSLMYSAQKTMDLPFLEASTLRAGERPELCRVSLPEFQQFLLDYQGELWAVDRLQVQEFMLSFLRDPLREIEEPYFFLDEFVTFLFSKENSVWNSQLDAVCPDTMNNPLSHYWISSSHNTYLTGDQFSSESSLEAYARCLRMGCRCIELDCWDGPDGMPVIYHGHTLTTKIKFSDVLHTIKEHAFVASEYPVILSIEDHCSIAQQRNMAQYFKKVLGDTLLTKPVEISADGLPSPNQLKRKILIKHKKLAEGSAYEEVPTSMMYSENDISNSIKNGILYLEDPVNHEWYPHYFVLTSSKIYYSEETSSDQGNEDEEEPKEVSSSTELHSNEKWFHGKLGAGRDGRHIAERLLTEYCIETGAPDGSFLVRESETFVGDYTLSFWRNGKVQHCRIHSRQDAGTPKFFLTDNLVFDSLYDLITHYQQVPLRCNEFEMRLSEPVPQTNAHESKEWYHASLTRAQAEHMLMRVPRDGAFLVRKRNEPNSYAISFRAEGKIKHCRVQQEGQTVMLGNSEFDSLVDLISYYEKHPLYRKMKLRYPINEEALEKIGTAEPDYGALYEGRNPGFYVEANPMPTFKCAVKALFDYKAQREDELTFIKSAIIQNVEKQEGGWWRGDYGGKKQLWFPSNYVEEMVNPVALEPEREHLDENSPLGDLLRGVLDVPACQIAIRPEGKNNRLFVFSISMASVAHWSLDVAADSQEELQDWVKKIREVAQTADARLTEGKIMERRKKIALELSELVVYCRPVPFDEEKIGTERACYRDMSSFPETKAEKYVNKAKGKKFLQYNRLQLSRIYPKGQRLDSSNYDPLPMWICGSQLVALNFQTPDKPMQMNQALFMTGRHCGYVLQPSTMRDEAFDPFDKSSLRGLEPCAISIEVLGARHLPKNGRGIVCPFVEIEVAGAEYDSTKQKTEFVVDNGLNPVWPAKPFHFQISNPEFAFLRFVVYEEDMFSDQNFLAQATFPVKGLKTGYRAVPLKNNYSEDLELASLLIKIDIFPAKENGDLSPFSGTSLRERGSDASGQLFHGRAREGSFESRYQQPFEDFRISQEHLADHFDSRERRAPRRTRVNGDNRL
ADAM10 inh = inhibitors of human ADAM10; O14672; recombinant ADAM10, EDANS/DABCYL FRET peptide cleavage, 3 h; inhibition, % at 7 µM; 0.62% of 370,000 active;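 active = inhibition above a per-campaign cutoff equal to the mean of compounds falling between control-based bounds plus 3 SD, cut at about 20% in these data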;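 note: 0% = DMSO wells while the 100% control is not disclosed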
PLCb3 inh = PLC-beta3 (human) inhibition, primary screen; 0.18% of 370,000 active; AID 720704; inhibition, % at 12.2 µM; Purified PLC-beta3, fluorogenic substrate, fluorescence; in the data active = inhibition above about 11%;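 note: 0% = median of compound wells on plate and 100% = full blocker control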
PLCgamma1 ctr = counter-screen for PLC-beta3 inhibitors: inhibitors of human PLC-gamma1. 3.1% of 3,300 active. shares compounds with PLCg1 inh. purified PLC-gamma1, fluorogenic substrate, fluorescence. inhibition, % at 12.3 µM
PLCbeta3 conf = confirmation of human PLC-beta3 inhibitors | inhibition, % at 12.3 µM | purified PLC-beta3, fluorogenic substrate fluorescence | 1% of 3,300 active | shares compounds with PLCg1 inh; in the data active = inhibition above about 11%
Starred values were filed as active, the others as inactive; i = inactive; nt = no result shown. Most compounds without a hit are left out; they make up all but 2.3% or so of the library. Cut-off read from the data, not from the text of the source, unless noted: active = inhibition above about 9.5%; inactive = the rest.

SMILES	Tb MetRS inh	ADAM17 inh	PLCg1 inh	ADAM10 inh	PLCb3 inh	PLCgamma1 ctr	PLCbeta3 conf
COCCCn1cc(CN2CC(N3CCCCC3)CS2(=O)=O)nn1 (stereo unspecified)	0	-2	0	-1	2	nt	nt
CCN1CCN(C(=S)c2ccc(OC)cc2)CC1	-1	-5	0	-5	-5	nt	nt
COC(=O)c1ccc(C(c2c(C)n(C)n(-c3ccccc3)c2=O)c2c(C)n(C)n(-c3ccccc3)c2=O)cc1	0	3	12*	9	9	2	5
CCOCCn1c(C(C)O)nc2ccccc21 (stereo unspecified)	-1	-6	10*	-5	4	-6	0
COc1ccc(CN2CCCC(C(=O)N3CCCC3)C2)c(OC)c1OC (stereo unspecified)	-2	1	11*	-4	7	1	3
Cc1nn(-c2ccc(C(F)(F)F)cn2)c(C)c1Oc1ccccc1O	0	0	2	6	1	nt	nt
COc1ccc(C(=S)N2CCNCC2)cc1	-1	-1	1	-10	4	nt	nt
CN1OC[C@@H]2CN(CC3CCCCC3)[C@H](c3ccc(-c4ccc(C#N)cc4)cc3)C[C@@H]21	nt	0	9	-6	-2	nt	nt
COc1ccc(-n2nc(C(=O)NCC(=O)NC3CCCCC3)c3ccccc3c2=O)cc1	-1	0	-7	6	-12	nt	nt
O=C(NC(=S)NCc1cccnc1)c1ccc([N+](=O)[O-])cc1	-1	-1	-2	-5	2	nt	nt
NS(=O)(=O)c1ccc(CNC(=O)CCSCCC(=O)NCc2ccc(S(N)(=O)=O)cc2)cc1	0	2	-2	-2	1	nt	nt
O=C(Nc1ccccc1)c1cc([N+](=O)[O-])ccc1NC1CCCCC1	0	4	9.8*	0	9	-1	-3
CCCC(=O)Nc1ccc(C)c(O)c1	-1	2	2	11	5	nt	nt
O=C(c1ccccc1)N1CCN(C2CCCCCC2)CC1	-1	3	14*	-4	4	-2	2
O=C(Cc1ccsc1)Nc1ccccc1F	0	-2	1	-5	-5	nt	nt
Cc1nc(SCC(=O)Nc2cccc(S(=O)(=O)N3CCOCC3)c2)nc(C)c1C	0	7	14*	7	4	-6	-3
CC1CCc2cc(F)ccc2N1C(=O)CSc1nnc2c3ccccc3n(C)c2n1 (stereo unspecified)	-2	4	9.7*	-3	2	-10	-3
COc1ccc(CNC(=S)Nc2ccccc2)cc1Cl	-2	0	0	0	-2	nt	nt
O=C(O)c1ccccc1-n1c(-c2ccccc2)cc2c1CCCC2=O	1	0	-2	4	1	nt	nt
CCOC(=O)c1c(C)[nH]c(C(=O)COC(=O)c2oc3ccccc3c2C)c1C	-1	2	10*	0	4	-5	-4
C=CCN1C(=O)[C@H](CC(=O)NCCCCc2ccccc2)[C@@]2(C(=O)OCC)CCCC=C12	nt	-3	3	-1	1	nt	nt
O=C(OCC(=O)N1CCN(C(=O)COC(=O)c2ccccc2NCCO)CC1)c1ccccc1NCCO	0	i	i	i	i	nt	nt
O=C(NCc1ccc(OC(F)(F)F)cc1)C1CC(c2ccccc2C(F)(F)F)=NO1 (stereo unspecified)	0	1	-2	11	-2	nt	nt
COc1ccc(NC(=O)C2C3CCC(C3)C2C(=O)O)cc1OC (stereo unspecified)	0	-8	18*	-9	-5	-2	-4
O=C(c1ccc(N2C(=O)C3C4c5ccccc5C(c5ccccc54)C3C2=O)cc1)N1CCOCC1 (stereo unspecified)	0	1	0	3	1	nt	nt
SMILES	Tb MetRS inh	ADAM17 inh	PLCg1 inh	ADAM10 inh	PLCb3 inh	PLCgamma1 ctr	PLCbeta3 conf
Cc1ccc2nc(NC(=O)C3CCN(S(=O)(=O)c4cnc[nH]4)CC3)sc2c1	-1	5	9.6*	2	6	-9	0
COc1ccc(N/C(=C\C(=O)c2ccccc2)c2ccccc2)cc1OC	nt	-1	0	-5	1	nt	nt
CC1CC(C)CN(C(=O)c2ccc3c(=O)n(Cc4ccc5c(c4)OCO5)c(=S)[nH]c3c2)C1 (stereo unspecified)	0	-5	2	5	1	nt	nt
O=C(Nc1ccccc1N1CCOCC1)c1ccc(Cl)c(S(=O)(=O)NCc2ccco2)c1	0	6	9.7*	15	-3	-4	-4
Cc1ccc2c(c1)C(=O)N1[C@H]3c4ccccc4OC[C@@H]3[C@H](c3ccccc3)[C@]1(C)C(=O)N2	0	nt	nt	nt	nt	nt	nt
CCCCC(=O)Nc1cc(NC(=O)CCCC)cc(C(=O)O)c1	-1	6	15*	8	6	-5	0
C=CC[C@@H](CC(=O)N[C@H](CO)Cc1ccccc1)C(=O)N[C@@H](COC(=O)[C@@H](CC=C)CC(=O)OC(C)(C)C)Cc1c[nH]c2ccccc12	0	5	12*	17	3	-5	2
O=C1C=CC(O)(c2cc(=O)c3c(O)cc(O)cc3o2)C=C1	0	-4	-3	2	-8	nt	nt
Cc1noc(C)c1S(=O)(=O)N(C)C[C@H]1OCc2cn(nn2)CCCC(=O)N([C@@H](C)CO)C[C@@H]1C	1	-5	1	-8	-2	nt	nt
CN(C)S(=O)(=O)c1cc(NC(=O)[C@H](Cc2ccccc2)N2C(=O)c3ccccc3C2=O)ccc1Cl	0	2	7	8	11*	7	6
O=C(CSc1nc2ccccc2c(=O)n1-c1ccc(Cl)c(Cl)c1)Nc1ccc2c(c1)CCC2	0	3	11*	-2	4	-7	-4
Cc1ccc(NC(=O)Cc2nnc(SCC(=O)NC3CCCC3)n2C)c(C)c1	1	-4	0	1	-3	nt	nt
CC(=O)Nc1c([N+](=O)[O-])cc2[nH]c(=O)[nH]c2c1[N+](=O)[O-]	-1	3	12*	-4	12*	-7	0
CC(C)CNS(=O)(=O)c1ccc(CCC(=O)N2CCN(c3ccc(F)cc3)CC2)cc1	-1	-1	-1	-3	-1	nt	nt
Cc1ccc(NS(=O)(=O)c2c(F)cc(F)c(Cl)c2F)cc1S(=O)(=O)N1CCOCC1	0	5	9.8*	8	10	-2	-3
Cn1cnnc1SCC(=O)Nc1ccc(Cl)c(S(=O)(=O)N2CCOCC2)c1	0	2	5	6	2	nt	nt
Cn1c(=NC(=O)C2CC2)sc2cccc(F)c21	0	3	11*	7	0	-6	-5
CC(=O)c1ccc(N(C(=O)c2csnn2)C(C(=O)NC2CCCC2)c2ccccc2)cc1 (stereo unspecified)	-1	4	11*	2	3	-4	1
O=C(OCc1ccccc1Cl)c1cccnc1Cl	0	5	14*	5	8	-8	-2
C=CC[C@@H](CC(=O)NCCO)C(=O)N[C@@H](COC(=O)[C@@H](CC=C)CC(=O)OC(C)(C)C)Cc1c[nH]c2ccccc12	0	-3	1	8	1	nt	nt
